Hits are enriched below; roughly 3.3% of the tested compounds scored in any of these assays.
SENP8 block-1 – human SENP8 protease inhibitors, primary screen, biochemical, fluorescence, Nedd8 protein substrate, uHTS | Sentrin-specific protease 8 (Homo sapiens), Q96LD8 | recombinant SENP8 | inhibition, % at 20 µM | 0.64% of 360,000 active; in the data active means inhibition mostly above about 40%, no sharp cut-off; inactive means mostly below about 27%
SENP1 inh – human SENP1 catalytic domain inhibitors, primary screen, biochemical, FRET, uHTS; inhibition, % at 10 µM; 0.21% of 360,000 active; recombinant SENP1 catalytic domain, CyPet-SUMO1-YPet FRET cleavage; AID 624204, 2012; Sentrin-specific protease 1 (Homo sapiens), Q9P0U3;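 active means inhibition at least 30% at 10 µM, raw YFP signal under a set limit, fluorescence ratio 0.5 to 1.5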;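 further: 0% = enzyme with DMSO and 100% = no enzyme wells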
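material = recombinant human SENP1 catalytic domain, His6-tagged | quantity = 20 pM enzyme | reagent = 25 nM SUMO1 FRET substrate | compound dosing = 10 µM single point, 0.5% DMSO | timing = 50 min enzyme reaction, room temperature, light-protected | detection = FRET, CFP and YFP emission | control set = no-enzyme low, enzyme-DMSO high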
SENP7 inh – SENP7 protease inhibitors, primary screen, biochemical, luminescence, uHTS | inhibition, % at 5 µM | Sentrin-specific protease 7 (Homo sapiens), Q9BQF6 | 1.5% of 330,000 active | recombinant SENP7, Z-RLRGG-aminoluciferin luminescence, 40 min | AID 434973, 2010;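 active means inhibition above about 50% at the single test dose, limit read from the data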;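 further: plate controls were DMSO with enzyme for no effect and no enzyme buffer wells for full effect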
NRP1-CendR mod – modulators of CendR peptide binding to NRP-1, primary screen, biochemical, fluorescence polarization, uHTS. FAM-RPARPAR peptide binding to NRP-1. Neuropilin-1 (Homo sapiens), O14786. 0.85% of 360,000 active. AID 602438, 2012. inhibition, % at 25 µM;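 active means inhibition or corrected inhibition above about 18%, plus a signal ratio from 0.5 to 1.5, limit read from the data, passing the limit was not always enough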
Target sequence (O14786 whole entry, looked up): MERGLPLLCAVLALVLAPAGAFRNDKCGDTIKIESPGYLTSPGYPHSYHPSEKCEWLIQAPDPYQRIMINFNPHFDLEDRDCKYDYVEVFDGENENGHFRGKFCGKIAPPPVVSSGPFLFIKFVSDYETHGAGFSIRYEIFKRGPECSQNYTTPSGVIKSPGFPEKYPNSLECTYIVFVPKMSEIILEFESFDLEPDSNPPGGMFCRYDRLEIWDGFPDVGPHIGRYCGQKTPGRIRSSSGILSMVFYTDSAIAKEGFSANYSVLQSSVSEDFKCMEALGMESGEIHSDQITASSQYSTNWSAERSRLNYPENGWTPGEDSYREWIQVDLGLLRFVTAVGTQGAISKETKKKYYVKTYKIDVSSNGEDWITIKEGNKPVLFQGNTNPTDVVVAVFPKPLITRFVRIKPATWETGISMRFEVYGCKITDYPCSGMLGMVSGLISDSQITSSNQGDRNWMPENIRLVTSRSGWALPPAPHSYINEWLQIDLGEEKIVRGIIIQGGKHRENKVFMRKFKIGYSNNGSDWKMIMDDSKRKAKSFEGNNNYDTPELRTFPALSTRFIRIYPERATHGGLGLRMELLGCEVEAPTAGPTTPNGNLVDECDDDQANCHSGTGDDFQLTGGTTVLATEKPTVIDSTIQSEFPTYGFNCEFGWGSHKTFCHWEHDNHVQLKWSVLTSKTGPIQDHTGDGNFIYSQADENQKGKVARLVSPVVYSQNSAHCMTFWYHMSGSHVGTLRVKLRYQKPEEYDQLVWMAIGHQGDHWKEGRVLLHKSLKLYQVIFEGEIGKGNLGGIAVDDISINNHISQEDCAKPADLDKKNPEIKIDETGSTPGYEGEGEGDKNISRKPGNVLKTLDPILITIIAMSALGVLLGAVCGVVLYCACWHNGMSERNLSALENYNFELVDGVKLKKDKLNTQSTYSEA
SENP8 block-2 – SENP8 protease inhibitors, primary screen, biochemical, luminescence; Sentrin-specific protease 8 (Homo sapiens), Q96LD8; purified SENP8, Z-RLRGG-aminoluciferin cleavage; inhibition, % at 10 µM; 1.2% of 330,000 active; in the data active means inhibition above about 50%
SENP6 block – SENP6 protease inhibitors, primary screen, biochemical, luminescence, uHTS; Sentrin-specific protease 6 (Homo sapiens), Q9GZR1; Recombinant SENP6 catalytic domain, aminoluciferin luminescence; inhibition, % at 10 µM; 1.8% of 330,000 active;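 active means inhibition above about 50% at the single tested dose, limit read from the data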;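 further: plate controls were DMSO wells with enzyme for no effect and DMSO wells lacking enzyme for full effect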
SENP8 conf – SENP8 protease inhibitors, retest, confirmation, biochemical, luminescence, single concentration | AID 488912, 2010 | Recombinant SENP8, Z-RLRGG-aminoluciferin luminescence, 60 min | shares compounds with SENP7 inh | inhibition, % at 12.5 µM | 40% of 6,200 active;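 active means mean inhibition across replicates above about 50%, limit read from the data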
SENP6 conf – SENP6 protease inhibitors, confirmation, biochemical, luminescence, single concentration. inhibition, % at 12.5 µM. 58% of 6,200 active. shares compounds with SENP7 inh. recombinant SENP6, Z-RLRGG-aminoluciferin luminescence
SENP7 conf – SENP7 protease inhibitors, retest, confirmation, biochemical, luminescence, single concentration; shares compounds with SENP7 inh; recombinant SENP7, Z-RLRGG-aminoluciferin luminescence, 40 min; inhibition, % at 12.5 µM; 69% of 6,200 active; AID 488917, 2010
Casp3 select – caspase-3 protease inhibitors, confirmation, selectivity assay for SENP inhibitor project, biochemical, single concentration. purified caspase-3, Z-DEVD-aminoluciferin luminescence, 60 min. shares compounds with SENP7 inh. inhibition, % at 12.5 µM. 60% of 6,200 active;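 active means mean inhibition above about 50%, limit read from the data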;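 further: plate controls were enzyme with DMSO for no effect and wells without caspase-3 for full effect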
Luc interf – interferes with luciferase luminescence in SENP counter-screen; shares compounds with SENP7 inh; Pre-incubated SENP8/Z-RLRGG-aminoluciferin, luciferase luminescence interference; inhibition, % at 12.5 µM; 39% of 6,200 active;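 active means mean inhibition above about 50% when retested at one dose, limit read from the data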;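 further: plate controls were DMSO wells with completed reaction for no effect and substrate without enzyme for full effect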
* hit, by the source's call; i = inactive; . = no result given.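 How the source made its calls, unless noted: active means mean inhibition above about 50% in the one-dose retest (limit read from the data); inactive means the rest.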

SMILES	SENP8 block-1	SENP1 inh	SENP7 inh	NRP1-CendR mod	SENP8 block-2	SENP6 block	SENP8 conf	SENP6 conf	SENP7 conf	Casp3 select	Luc interf
Cc1cc(C)cc(NC(=O)N2CCc3ccccc3C2)c1	5.4	0.6	43.0	6.8	23.9	55.3*	43.4	36.6	69.0*	50.2*	50.7*
CCOCCCNC1=C(Cl)C(=O)c2ccccc2C1=O	47.4*	-1.1	53.5*	-8.8	46.6	75.2*	5.0	32.9	2.1	5.0	3.5
COCCNC(=O)/C(C#N)=C/c1ccc(O)cc1	6.9	-42.6	81.6*	-12.2	77.4*	91.5*	11.6	78.7*	95.7*	83.0*	79.8*
Cc1occc1C(=O)N/N=C/c1cccc2ccccc12	13.6	1.8	92.1*	-10.2	88.7*	89.8*	56.0*	87.8*	99.7*	89.4*	14.1
CC(C)[C@@H](NC(=O)OC(C)(C)C)c1cc(C(=O)c2c(-c3ccccc3)[nH]c3ccccc23)c(N)s1	-227.6	0.8	.	-20.5	.	.	.	.	.	.	.
COc1ncccc1-c1nnn(-c2ccc(Cl)c(Cl)c2)n1	9.2	-0.1	30.2	13.2	20.2	43.0	.	.	.	.	.
Nc1nc2ccccc2n1/N=C/c1ccc(Br)cc1	13.1	-0.1	-1.4	-4.6	66.9*	76.1*	60.3*	62.6*	90.3*	48.7	10.4
Cc1oncc1C(=O)Nc1ccc(C(F)(F)F)cc1	-2.0	0.6	76.1*	2.9	68.1*	78.0*	11.7	67.2*	94.1*	76.4*	62.7*
Cc1cccc(OC(C)C(=O)NCc2ccc(S(N)(=O)=O)cc2)c1 (configuration not stated)	7.0	-1.4	-1.8	4.0	-0.4	1.4	.	.	.	.	.
CCCCCc1ccc(-c2ccc(/C=C/C(N)=O)cc2)nc1	-233.9	-4.3	-1.0	-11.1	-6.2	16.7	.	.	.	.	.
COCCNC(=O)CN(c1cc(Cl)ccc1OC)S(=O)(=O)c1ccc(C)c([N+](=O)[O-])c1	0.5	3.6	-5.3	0.9	-2.7	7.8	.	.	.	.	.
CN(C)/C=C1\C(=O)N(c2ccc([N+](=O)[O-])cc2)N=C1c1ccccc1	62.1*	5.4	96.7*	0.2	94.8*	97.6*	98.0*	98.8*	103.0*	95.3*	97.2*
Cc1ccc(/C=C/c2nnc(-c3ccc(C)cc3)o2)cc1	-283.5	-0.1	7.3	-4.3	6.9	30.6	.	.	.	.	.
CCC(C)(C)C1CCC2(CC1)NC(=O)N(CC(=O)N1CCN(c3ccccc3OC)CC1)C2=O (configuration not stated)	8.8	1.3	.	10.9	.	.	.	.	.	.	.
Cc1cc(-c2nc(-c3ccncc3)no2)ccc1[N+](=O)[O-]	12.9	0.9	60.7*	1.4	54.5*	59.5*	8.7	8.6	16.2	11.7	11.3
COc1c(OC(C)=O)ccc(/C=C/c2ccc3cccc(OC)c3n2)c1[N+](=O)[O-]	12.5	0.0	-1.1	0.1	17.4	28.8	.	.	.	.	.
O=C(N/N=C/c1ccc(C(F)(F)F)cc1)c1ccc(O)cc1	9.8	-0.1	4.8	0.1	-0.8	-3.3	.	.	.	.	.
CSc1nc(N)n2nc(-c3ccc(Cl)cc3)cc2n1	3.3	1.3	98.2*	-17.5	89.3*	94.1*	-4.0	13.8	8.8	30.6	-6.3
O=C(CC1Nc2ccccc2NC1=O)Nc1cc(Cl)cc(Cl)c1 (configuration not stated)	-301.3	-25.1	-1.4	-11.9	-6.0	-9.1	.	.	.	.	.
Cc1cc(C)cc(OCC(=O)Nc2ccc(N3CCCCC3)cc2)c1	6.5	2.9	0.8	-4.6	8.6	2.2	.	.	.	.	.
CCC(=O)N1Cc2cc(C(=O)N(C)C)nc(-c3cccc(-c4cncnc4)c3)c2[C@@H]1CCO	16.8	0.9	.	9.5	.	.	.	.	.	.	.
Nc1c(N2CCOCC2)cc(Cl)c2nonc12	1.5	5.8	20.6	6.6	13.0	23.1	.	.	.	.	.
Cc1ccc(OCc2nc(-c3ccccc3)no2)cc1	10.1	1.7	31.9	8.9	11.6	56.3*	16.5	24.2	64.7*	25.9	7.3
COc1ccccc1/C=C/C(=O)NCC(=O)N/N=C/c1cc(Br)ccc1OC	-72.9	-10.3	2.7	-22.3	-3.7	-9.1	.	.	.	.	.
COc1ccc(-c2csc(-c3ccc(O)cc3)n2)cc1	-24.6	1.8	1.5	0.0	-10.9	-2.2	.	.	.	.	.
SMILES	SENP8 block-1	SENP1 inh	SENP7 inh	NRP1-CendR mod	SENP8 block-2	SENP6 block	SENP8 conf	SENP6 conf	SENP7 conf	Casp3 select	Luc interf
COc1ncccc1-c1nnn(-c2ccc(F)cc2)n1	2.2	1.7	69.7*	10.4	67.0*	72.8*	70.7*	75.0*	93.0*	80.9*	68.9*
Cc1ccc(NC(=O)c2csc(-c3ccccc3)c2C)cc1	9.8	3.4	.	-15.1	.	.	.	.	.	.	.
C=CCOC(=O)c1sc(NC(=O)c2ccc(OC)cc2)nc1C	-125.8	-1.0	68.8*	-6.0	1.0	-29.9	14.4	16.3	25.2	14.9	4.4
O/N=C(/CCc1ccccc1)c1ccc2c(c1)OCCO2	5.3	2.1	52.3*	-11.0	46.7	13.2	69.6*	68.8*	87.6*	43.6	72.2*
CSC1=NSC2=NC(=O)/C(=C\c3ccc(OC(=O)c4ccco4)cc3)C(=N)N12	14.6	-118.2	36.6	-40.6	91.2*	89.3*	90.2*	89.9*	96.2*	89.5*	3.6
COc1ccc(-n2c(C)cc(/C=C3/SC(=S)N(C)C3=O)c2C)cc1	19.2	-27.4	.	-110.3	.	.	.	.	.	.	.
